Experimental findings from ChEMBL document CHEMBL5532647, “Design, synthesis, ADME and biological evaluation of benzylpiperidine and benzylpiperazine derivatives as novel reversible monoacylglycerol lipase (MAGL) inhibitors” (Eur J Med Chem, 2024) are described below.

Each structure is given as a SMILES string. Converted amounts (≈) assume the structure as drawn. The source made the active and inactive calls. The rule behind the calls is not given here.

One data set deals with T1, Monoglyceride lipase (Homo sapiens, UniProt Q99685).
T1 sequence (Q99685 whole entry): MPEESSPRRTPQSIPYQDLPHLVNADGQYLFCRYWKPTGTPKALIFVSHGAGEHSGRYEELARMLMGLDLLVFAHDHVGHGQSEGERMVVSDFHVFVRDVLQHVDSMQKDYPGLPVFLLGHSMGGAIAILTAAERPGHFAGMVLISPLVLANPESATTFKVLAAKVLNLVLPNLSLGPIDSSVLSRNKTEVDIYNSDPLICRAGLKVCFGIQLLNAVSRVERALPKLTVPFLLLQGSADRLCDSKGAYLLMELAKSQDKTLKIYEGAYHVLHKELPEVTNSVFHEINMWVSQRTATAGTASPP
Put plainly: Inhibition of human recombinant MAGL using 4-nitrophenylacetate as substrate incubated for 30 mins by microplate reader analysis.

A short description of data set [1]: Stability in human plasma measured after 24 hrs by UV/LC-MS analysis. The format is ADME, cell-free. As to conditions: read-out: Stability. The method, boiled down: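 Compound (2 mM) incubated at 37 °C in pooled human plasma (55.7 mg protein/mL) with HEPES 25 mM, NaCl 140 mM, pH 7.4. Samples taken at 0–24 h and precipitated with cold acetonitrile. After centrifugation, supernatant analysed by UV/LC-MS. Three independent experiments.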

Data set [2] is described as follows: Permeability of the compound assessed as membrane retention rate by PAMPA method. The format is ADME. In outline:
(§1)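 Donor solution made from 1 mM DMSO stock diluted in 25 mM phosphate buffer pH 7.4 to 500 μM final. Filter coated with 1% (w/v) phosphatidylcholine in dodecane. Acceptor was 1:1 v/v DMSO/phosphate buffer. Sandwich incubated 5 h at room temperature. Compound in donor and acceptor wells quantified by UV/LC-MS.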
Background: PAMPA measures passive passage across an artificial lipid membrane.

Data set [3] in a line: Metabolic stability in human liver microsome in presence of NADPH-regenerating system by UV/LC-MS analysis. The data set is classed as ADME. The following applies: microsomes. In outline: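 Compound incubated 1 h at 37 °C with human liver microsomes (0.2 mg/mL) and an NADPH-regenerating system (NADPH 0.2 mM, NADP+ 1 mM, glucose-6-phosphate 4 mM, G6PDH 4 unit/mL, MgCl2 48 mM) in 25 mM phosphate buffer pH 7.4. Quenched with acetonitrile, then centrifuged. Parent and metabolites measured by UV/LC-MS. Percent unmetabolized obtained against reference solutions; three independent experiments.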

Data set [4] is described as follows: Thermodynamic aqueous solubility of the compound by LC-MS/MS analysis. The format is physicochemical. As to conditions: read-out: Therm_solubility. In outline: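 Solid compound (1 mg) shaken overnight in 1 mL distilled water at room temperature. Suspension passed through a 0.45 μm nylon filter. Dissolved compound quantified in triplicate by UV/LC-MS or LC-MS/MS against a calibration curve of compound in methanol.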

A short description of data set [5]: Apparent permeability of the compound by PAMPA method. The format is ADME. In outline: as §1
The target in data set [6] is T2, Monoacylglycerol lipase ABHD6 (Mus musculus) (UniProt Q8R2Y0).
T2 sequence (whole entry): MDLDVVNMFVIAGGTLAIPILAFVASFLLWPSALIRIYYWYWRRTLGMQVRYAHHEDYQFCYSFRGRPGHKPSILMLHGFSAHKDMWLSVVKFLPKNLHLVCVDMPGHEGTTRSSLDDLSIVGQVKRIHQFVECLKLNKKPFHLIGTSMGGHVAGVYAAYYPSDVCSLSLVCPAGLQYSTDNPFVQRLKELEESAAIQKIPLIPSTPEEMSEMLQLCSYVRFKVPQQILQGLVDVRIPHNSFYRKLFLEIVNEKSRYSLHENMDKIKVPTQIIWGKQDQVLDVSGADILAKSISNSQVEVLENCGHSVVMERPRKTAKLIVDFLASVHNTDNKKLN
Put plainly: Displacement of TAMRA-FP from mouse brain ABHD6 at 10 uM incubated with compound for 5 mins followed by ABPP assay. The data set is classed as tissue-based. In outline:
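Mouse brain membranes (2 mg/mL final, in PBS) preincubated 25 min at 25 °C with test compound (10 μM final) or DMSO vehicle. Controls: JZL-184, URB597 4 μM, WWL70 10 μM, THL, MAFP 5 μM. TAMRA-FP 125 nM final added for 5 min at 25 °C. Reaction stopped with Laemmli buffer, 3 min at 25 °C then 10 min at 90 °C. Separation by 10% SDS-PAGE, fluorescence scanning, three independent experiments.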

Data set [7] addresses T3, Monoglyceride lipase (Mus musculus) (UniProt O35678).
T3 sequence (whole entry): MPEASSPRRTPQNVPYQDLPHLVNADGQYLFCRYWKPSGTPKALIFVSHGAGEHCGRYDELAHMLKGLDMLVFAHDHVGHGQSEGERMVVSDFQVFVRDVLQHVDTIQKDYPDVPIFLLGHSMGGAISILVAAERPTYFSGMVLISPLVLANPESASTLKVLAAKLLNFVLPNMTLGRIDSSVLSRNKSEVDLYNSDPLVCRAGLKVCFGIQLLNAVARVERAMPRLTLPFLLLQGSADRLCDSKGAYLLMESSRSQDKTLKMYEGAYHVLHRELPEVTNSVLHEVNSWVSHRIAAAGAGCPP
Put plainly: Displacement of TAMRA-FP from mouse brain MAGL at 1 uM incubated with compound for 5 mins followed by ABPP assay. The data set is classed as tissue-based.

What is called IC50 is the concentration needed to halve the response being measured. Regarding `O=C(c1cccc(O)c1)N1CCC(Cc2cccc(Sc3ncccc3C(F)(F)F)c2)CC1`, the IC50 at Monoglyceride lipase worked out at 7.1 nM.
Broadly, the Papp is a coefficient for how fast a substance crosses the barrier. As to `O=C(c1ccc(Sc2cccc(C(F)(F)F)c2)cc1)C1CCN(C(=O)c2cc(O)ccc2F)CC1`, in data set [1], the remaining at 24 h is over 99%. Also, the R% in data set [2] was 47%. The Stability in data set [3] is on record as 90.71%. Further, in data set [4], the solubility thermodynamic turned out to be 0.129 ng/mL (≈ 0.256 nM). Also, in data set [5], the Papp worked out at 1.83 ×10⁻⁶ cm/s.
Regarding `O=C(c1cc(O)ccc1Sc1ccccc1)N1CCC(Cc2cccc(Sc3cc(C(F)(F)F)ccn3)c2)CC1`, the IC50 on Monoglyceride lipase is 32.3 nM.
As for `O=C(Nc1ccc(O)cc1C(=O)N1CCC(Cc2cccc(Sc3cc(C(F)(F)F)ccn3)c2)CC1)c1ccccc1`, the IC50 on Monoglyceride lipase worked out at 112 nM.
With `O=C(Nc1cc(O)cc(C(=O)N2CCC(Cc3cccc(Sc4cc(C(F)(F)F)ccn4)c3)CC2)c1)c1ccccc1`, the IC50 on Monoglyceride lipase worked out at 149 nM.
Take `O=C(c1ccc(Sc2ccccc2)c(O)c1)N1CCC(Cc2cccc(Sc3cc(C(F)(F)F)ccn3)c2)CC1`: the IC50 at Monoglyceride lipase turned out to be 242 nM.
For the compound `O=C(c1cccc(O)c1)N1CCC(Cc2cc(Sc3cc(C(F)(F)F)ccn3)ccc2O)CC1`, on Monoglyceride lipase, the IC50 amounted to 20.8 nM.
Still for that read-out and setting: the figure for `O=C(c1cccc(O)c1)N1CCC(Cc2cccc(Sc3cccc(C(F)(F)F)n3)c2)CC1` is 13.2 nM; for `O=C(c1cccc(O)c1)N1CCC(Cc2cccc(Sc3ccc(C(F)(F)F)cn3)c2)CC1` it is 40.4 nM.
Turning to `O=C(c1cccc(O)c1)N1CCC(Cc2ccc(O)c(Sc3cc(C(F)(F)F)ccn3)c2)CC1`, the IC50 at Monoglyceride lipase was 61.2 nM.
Still for that read-out and setting: next, `O=C(c1cc(O)cc(Sc2ccccc2)c1)N1CCC(Cc2cccc(Sc3cc(C(F)(F)F)ccn3)c2)CC1`: 44.8 nM; `COc1ccc(CC2CCN(C(=O)c3cccc(O)c3)CC2)cc1Sc1cc(C(F)(F)F)ccn1`: 14.4 nM; `COc1ccc(Sc2cc(C(F)(F)F)ccn2)cc1CC1CCN(C(=O)c2cccc(O)c2)CC1`: 49.1 nM.
In the case of `CN(Cc1cccc(-c2ccncc2)c1)C(=O)Oc1ccc(-c2ccc(C(N)=O)cc2)cc1`, the outcome in data set [6] was Active.
In the case of `O=C(Nc1ccc(C(=O)N2CCC(Cc3cccc(Sc4cc(C(F)(F)F)ccn4)c3)CC2)cc1O)c1ccccc1`, the IC50 at Monoglyceride lipase is over 1000 nM.
For the compound `O=C(c1cccc(O)c1)N1CCC(Cc2cc(Sc3cc(C(F)(F)F)ccn3)ccc2F)CC1`, the IC50 on Monoglyceride lipase was determined as 22.5 nM.
For `O=C(Oc1ccc([N+](=O)[O-])cc1)N1CCC(C(O)(c2ccc3c(c2)OCO3)c2ccc3c(c2)OCO3)CC1`, the outcome in data set [7] was Active.
